S1P1 ag pot: agonists and agonism potentiators of human S1P1 receptor | P21453 | activation, % at 9.5 µM | actives 0.57% (n = 56,000) | S1P1 CRE-bla cells, forskolin, beta-lactamase FRET, potentiator mode; S1P1 agonist co-added at EC20, 2 nM; 100% = saturating reference agonist, 0% = basal;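 active means activation above a cutoff set at the mean activation of all tested compounds plus 3 SD, cut at about 54% in these data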;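 further: forskolin at 4 µM as EC80 and the EC20 agonist is SEW2871; 100% = SEW2871 at its EC100 plus forskolin at EC80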
TNAP act DEA: human TNAP activation, intermediate phosphate acceptor. purified TNAP, CDP-star luminescence, 100 mM DEA, 30 min; hits give high values; scale: 0 levamisole-inhibited, 1 vehicle-only enzyme. AID 813. activation factor at 20 µM. 64,000 tested, under 10 active;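 active means activation factor of at least 2 at 20 µM, relative to controls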
Target sequence (P05186 whole entry, looked up): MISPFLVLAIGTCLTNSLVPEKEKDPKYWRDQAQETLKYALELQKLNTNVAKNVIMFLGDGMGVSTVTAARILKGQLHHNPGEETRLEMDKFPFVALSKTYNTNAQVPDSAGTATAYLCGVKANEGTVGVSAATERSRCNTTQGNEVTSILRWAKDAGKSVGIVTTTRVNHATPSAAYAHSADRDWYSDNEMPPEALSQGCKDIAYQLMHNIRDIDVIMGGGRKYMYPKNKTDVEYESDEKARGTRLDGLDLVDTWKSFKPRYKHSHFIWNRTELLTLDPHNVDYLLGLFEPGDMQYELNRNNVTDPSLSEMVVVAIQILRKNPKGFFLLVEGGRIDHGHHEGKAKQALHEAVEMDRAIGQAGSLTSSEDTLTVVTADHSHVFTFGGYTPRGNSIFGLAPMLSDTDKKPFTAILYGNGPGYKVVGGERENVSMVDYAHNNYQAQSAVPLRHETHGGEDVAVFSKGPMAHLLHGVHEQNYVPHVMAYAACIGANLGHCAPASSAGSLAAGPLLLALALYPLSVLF
M1 antag: antagonists of rat M1 muscarinic receptor | P08482 | CHO-M1 cells, Fluo-4 calcium, ACh EC80 antagonist mode; hits give low values | B-score at 10 µM | actives 3.4% (n = 64,000) | AID 628;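 active means calcium fluorescence response, raw or row-and-column corrected B-score, differing from the plate sample mean either way at a set confidence level, mostly lower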
D1 mod: D1 dopamine receptor (human) allosteric modulation; actives 5.9% (n = 58,000); B-score at 10 µM; P21728; HEK293 D1, CRE-luciferase, dopamine EC30 potentiation; actives deviate in either direction;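 active means luminescence count or its row- and column-corrected plate score outside the 99.7% band of the plate's sample wells, on either side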
M1 agonist: M1 muscarinic receptor agonism. actives 3% (n = 64,000). B-score at 10 µM. AID 626. CHO-M1 cells, Fluo-4 calcium fluorescence, agonist mode; hits give high values;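 active means fluorescence rise, raw or as B-score row- and column-corrected plate score, outside the 99.7% band of its plate's samples, either direction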
S1P3 agonist: activates the human S1P3 receptor; Q99500; S1P3 NFAT-BLA reporter cells, agonism, FRET ratio; relative to 1 µM S1P, basal subtracted; activation, % at 4.5 µM; actives 0.1% (n = 60,000);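 active means activation above the screen-wide mean plus 3 SD, cut at about 4.5% in these data, passing the limit was not always enough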
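Benchmarks: high control 1 µM S1P / System: stable CHO line with human S1P3, Gα16, NFAT-BLA reporter / Dosing: single compound concentration, 4.5 µM final / Timing: 4 h compound at 37 °C, 2 h substrate at RT / Measured by: FRET β-lactamase substrate fluorescence, excitation 405 nm, 460/535 nm emission ratio, background-subtracted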
M1 antag confirm: M1 muscarinic receptor (rat) antagonism, confirmed | shares compounds with M1 antag | CHO-M1 cells, Fluo-4 calcium, ACh EC80 antagonism; hits give low values | calcium response (max-min fluorescence) at 10 µM | actives 43% (n = 1,700);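 active means calcium response below the same-plate mean of wells given acetylcholine alone at its 80%-effect dose, minus 3 SD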;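 further: raw fluorescence intensity difference in arbitrary instrument units and not normalized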
mGluR4 antag: selectivity test for M1 antagonists: human mGluR4 receptor | actives 0.9% (n = 1,700) | fluorescence response (max-min) at 10 µM | CHO-mGluR4 calcium flux, Fluo-4 fluorescence, glutamate EC80; hits give low values | shares compounds with M1 antag;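 active means fluorescence response below the plate's average for near-maximal glutamate wells, less 3 SD of those wells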;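 further: raw unnormalized fluorescence span taken in the window right after glutamate addition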
The depositor's hits bear a star; . = no result given. This is a sample that favours compounds with a hit; in the whole collection about 11% have one here.

SMILES	S1P1 ag pot	TNAP act DEA	M1 antag	D1 mod	M1 agonist	S1P3 agonist	M1 antag confirm	mGluR4 antag
CC1CCC2(CC1)NC(=O)N(CC(=O)NC(=O)NC1CCCC1)C2=O (stereo not given)	-16	1	0.18	0.49	-0.41	0	.	.
COc1ccc(CCCNC(=O)CC#N)cc1OC	-4	0.9	0.058	.	-0.69	-2	.	.
CCn1nnnc1SCC(=O)Nc1nc(-c2cccs2)cs1	-3	0.8	0.45	0.07	0.39	1	.	.
COc1ccc(OC)c(CNC(=O)C2CCN(C(=O)N(C)C)CC2)c1	-7	0.9	-3*	1.8	-0.32	0	644	266
O=c1c2cn[nH]c2[nH]c(=S)n1-c1ccccc1F	-2	1	0.2	-2.3	-0.077	2	.	.
COc1ccc(C(C)=O)c2c1OCCO2	-8	0.9	-2.2*	0.94	0.13	1	633	236
Cn1c(SCC(=O)N2CCCCC2)nc2c([nH]c3ccccc32)c1=O	-27	0.9	-3.5*	-0.59	0.18	0	443*	260
CCN(CCCc1ccccc1)CCCc1ccccc1	-16	0.9	-13*	-5	-1.2	-3	18*	256
Cc1cc(-c2ccccc2)c2nncn2n1	-11	1	-14*	0.25	0.35	-2	635	206
CS(=O)(=O)N(CC(=O)N1CCC(C(N)=O)CC1)c1ccc(Oc2ccccc2)cc1	-24	1	-1.6*	-0.52	0.18	-2	550	195
COC(=O)Cn1ncc2c3ccccc3n(C)c2c1=O	-16	1	1.1	.	0.68	-1	.	.
CC(C)=CCC/C(C)=C/CCC(C)NCCN1CCNCC1 (stereo not given)	9	1	-6.6*	-0.38	-0.08	-2	390*	262
COC(=O)c1ccc2[nH]c(C)cc(=O)c2c1	.	0.9	-6.5*	0.32	-0.037	.	210*	186
COC(=O)c1cc(CSc2nc3ccc(C)cc3[nH]2)oc1C	.	1	-0.36	.	-1.1	.	.	.
COc1ccc(C2C3C(=O)N(Cc4ccccc4)C(=O)C3ON2c2ccccc2)c(OC)c1OC (stereo not given)	10	0.9	-2.9*	-0.0021	0.26	-1	654	188
CCOc1ccc(Cl)cc1S(=O)(=O)N1CCCC1	-7	1	0.017	-1.5	-0.86	0	.	.
CN(C)C(=O)N1CCCC(C(=O)NCc2ccc(F)cc2Cl)C1 (stereo not given)	-8	1	0.12	0.58	0.34	-1	.	.
O=C(Nc1ccccc1C(=O)NCc1cccnc1)c1ccco1	.	1	1.7	.	2.6	.	.	.
Cc1c(C(=O)OCCN2CCCCC2)oc2ccccc12	-12	0.9	-10*	-0.05	0.61	0	13*	226
Nc1c(S(=O)(=O)c2cccs2)c2nc3ccccc3nc2n1/N=C/c1cccc(O)c1	11	0.9	-14*	-0.038	1	-1	681	194
CCN1CCN(c2ccc(NC(=O)COc3ccccc3Cl)cc2)CC1	-17	0.9	-9*	-5*	0.0017	-1	322*	168
N#CCCN1CCN(S(=O)(=O)c2ccc(S(=O)(=O)NCc3ccccc3)cc2)CC1	12	1	-3.4*	-0.11	0.52	-2	673	255
O=C(NCc1ccc2c(c1)OCO2)C1CC(=O)N(C2CCCC2)C1 (stereo not given)	-2	1	-2.9*	-0.76	-0.56	-1	515	222
CCOC(=O)C1=C(C)Nc2nc3ccccc3n2C1c1ccncc1 (stereo not given)	-9	0.9	0.57	0.91	0.048	-1	.	.
COc1ccc(S(=O)(=O)N2CCCC2C(=O)Nc2nnc(-c3cccnc3)s2)cc1 (stereo not given)	-12	0.9	-1.9*	0.97	-0.56	-1	583	270
SMILES	S1P1 ag pot	TNAP act DEA	M1 antag	D1 mod	M1 agonist	S1P3 agonist	M1 antag confirm	mGluR4 antag
CC(C)N=C(NC#N)SCc1ccc(F)cc1	-5	1	0.002	-0.6	-0.23	1	.	.
CS(=O)(=O)Nc1ccc(C(=O)N2CCCCC2)cc1	1	0.9	0.12	-0.066	1	0	.	.
COc1cccc(CNC(=O)CCn2c(=O)oc3ccccc32)c1	-16	0.9	-3.5*	0.19	-0.32	-2	538	253
CCOC(=O)c1ccc(N2C(=O)CC(SCC(N)C(=O)OCC)C2=O)cc1 (stereo not given)	.	0.9	0.25	-0.35	0.29	.	.	.
Cc1cc2ncn(C(=O)c3c(-c4ccccc4Cl)noc3C)c2cc1C	11	0.9	-5.5*	0.69	-1.3	0	264*	213
CCOc1cc(C2/C(=C(/O)c3ccc(OC(C)C)cc3)C(=O)C(=O)N2CCCOC)ccc1O (stereo not given)	-8	0.8	-0.49	-0.9	-0.56	0	.	.
O=C(CSc1nccc(=O)[nH]1)Nc1ccc(Br)c(Cl)c1	.	0.9	0.29	-0.37	-0.091	0	.	.
CCN(CC)CCCn1c(=S)[nH]c2ccc(Cl)cc2c1=O	.	0.9	-1.4*	-2.1	0.023	.	596	239
COCCNC(=O)CSCc1c(F)cccc1Cl	.	0.9	-0.032	0.62	0.44	-1	.	.
CN(C)C(=O)CSc1nc(SCC(=O)N(C)C)n(-c2ccccc2)n1	-3	0.9	0.24	0.18	0.78	0	.	.
COC(=O)C1=C(N)N(c2ccc(F)cc2)C2=C(C(=O)CCC2)C1c1ccc2c(c1)OCO2 (stereo not given)	.	0.9	-0.25	-0.1	-1	.	.	.
CC(C)(C)c1cnnn1-c1ccc(NC(=O)c2ccc(Br)o2)cc1	.	0.9	-2.3*	.	-0.014	.	560*	236
CCCCC(=O)Nc1c(O)c2ccccc2[nH]c1=O	-8	0.8	-0.2	-0.13	-0.31	-4	.	.
O=C1c2ccccc2C(=O)N1CCOCCN1C(=O)c2ccccc2C1=O	4	1	-3.3*	-0.84	0.45	-1	687	242
CC(C)=CCCC(C)CN1CCC(O)CC1 (stereo not given)	-14	0.9	0.12	-0.0011	-0.32	-1	.	.

Screens as filed in PubChem.
